Measurements taken from ChEMBL document CHEMBL1125027, “Synthesis and cytotoxicity studies of 8-amino-6-methyl-2-beta-D-ribofuranosyl-1,2,3,5,6,7-hexaazaacenaphthyle ne (7-aza-TCN) and the corresponding 2'-deoxy- and arabinonucleoside analogues” (1990).

Assays:
HEp-2 [1] = experiment: Growth rate of H.Ep.2 tumor cells at a concentration of 10 uM; format: functional, Homo sapiens
Method in brief: (§1)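 Human epidermoid carcinoma H.Ep.2 monolayers kept in exponential growth in Eagle's basal medium (Hanks' salts) with 0.5 g/L NaHCO3 and 15% heat-inactivated calf serum. 2 × 10^4 cells seeded per flask; after 1 day, compound-containing medium added. Trypsin/EDTA harvest and counts of two flasks per group on days 1, 2 and 4. Growth rate = control doubling time (about 19 h) / treated doubling time, as % of control.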

L1210 [2] = experiment: Growth rate of L1210 tumor cells at a concentration of 10 uM; format: functional, Mus musculus
Method in brief: (§2)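 Murine leukemia L1210 grown in static suspension in Fischer's medium with test compound for 3 days, counted daily. Growth rate = slope of log cell number vs time relative to control, computed as control doubling time (about 12 h) / treated doubling time, expressed as %. Values are single experiments unless footnoted as the average of three.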

L1210 [3] = experiment: Growth rate of L1210 tumor cells at a concentration of 100 uM; format: functional, Mus musculus; method in brief: as §2
HEp-2 [4] = experiment: Growth rate of H.Ep.2 tumor cells at a concentration of 50 uM; format: functional, Homo sapiens; method in brief: as §1
L1210 [5] = experiment: Growth rate of L1210 tumor cells at a concentration of 50 uM; format: functional, Mus musculus; method in brief: as §2
HEp-2 [6] = experiment: Growth rate of H.Ep.2 tumor cells at a concentration of 100 uM; format: functional, Homo sapiens; method in brief: as §1

| Compound | Growth rate (L1210 [3]) | Growth rate (HEp-2 [6]) | further results |
| --- | --- | --- | --- |
| CN1N=C(N)c2nn(C3O[C@H](CO)[C@@H](O)[C@H]3O)c3nc(NN)nc1c23 (stereo not given in full) | – | – | Growth rate (HEp-2 [1]): 88%; Growth rate (L1210 [2]): 86% |
| CN1N=C(N)c2nn(C3O[C@H](CO)[C@@H](O)[C@H]3O)c3nc(S(C)(=O)=O)nc1c23 (stereo not given in full) | 86% | – | – |
| CN1N=C(N)c2nn(C3O[C@H](CO)[C@@H](O)[C@@H]3O)c3ncnc1c23 (stereo not given in full) | – | – | Growth rate (HEp-2 [4]): 62%; Growth rate (L1210 [5]): 75% |
| CN1N=C(N)c2nn([C@H]3C[C@H](O)[C@@H](CO)O3)c3ncnc1c23 | 83% | 100% | – |
| CSc1nc2c3c(nn(C4O[C@H](CO)[C@@H](O)[C@H]4O)c3n1)C(N)=NN2C (stereo not given in full) | 81% | – | – |
| CN1N=C(N)c2nn(C3O[C@H](CO)[C@@H](O)[C@H]3O)c3ncnc1c23 (stereo not given in full) | 63% | 67% | – |
